Results: ChEMBL document CHEMBL1129690, “Design, synthesis, and structure-activity relationship studies of novel 1-[(1-acyl-4-piperidyl)methyl]-1H-2- methylimidazo[4,5-c]pyridine derivatives as potent, orally active platelet-activating factor antagonists” (J Med Chem, 1996)

Tests used:
Canis familiaris [1] = experiment: Inhibition of PAF-induced platelet aggregation in whole blood obtained after 4 hr from dog injected with an intravenous dose of 1 mg/Kg of compound; format: functional, Canis lupus familiaris
Outline: (§1)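 Male Beagle dogs (8-12 kg) dosed once at 1 mg/kg iv. Venous blood drawn before dosing and at 4 and 6 h, anticoagulated with 3.8% citrate (1:9) and diluted 1:1 in saline.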

Mus musculus [2] = experiment: Dosage required to inhibit PAF-induced mortality in mice by 50% through intravenous route; format: functional; conditions: read-out: ID50 (the source's name)
Outline: (§2)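 Male Swiss mice, 22-26 g, groups of 10. Test article given iv (10 mL/kg, saline vehicle) 5 min before, or po (20 mL/kg, 1% Tween 80) 60 min before, tail-vein C-18-PAF 100 µg/kg plus propranolol 1 mg/kg. Mortality scored 2 h after PAF; % inhibition vs vehicle controls. ID50 by linear regression, ≥4 points.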

Mus musculus [3] = experiment: Dosage required to inhibit PAF-induced mortality in mice by 50% through oral administration; format: functional; conditions: read-out: ID50 (the source's name); outline: as §2
Oryctolagus cuniculus = organism: Oryctolagus cuniculus; experiment: Concentration required to inhibit PAF-induced maximum platelet aggregation in rabbit platelet-rich plasma; format: functional
Outline: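 PRP prepared by centrifugation at 250g, 10 min, 4 °C, and diluted with platelet-poor plasma (3000g, 10 min) to 3.5 × 10⁵ platelets/mm³. Aggregation triggered by C-18-PAF at 1.5 × 10^-8 M and read on a dual-channel aggregometer. IC50 from linear regression of at least four points, each the mean of one to three independent experiments.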

Rattus norvegicus = experiment: Dose required to reduce the lowering of the arterial blood pressure caused by PAF by 50% after intravenous administration in rats; format: functional; conditions: read-out: ID50 (the source's name)
Outline: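 Rats with both femoral veins catheterized, one for test compound and one for PAF (0.5 µg/kg). Compound given iv in saline (1 mL/kg) 3 min before PAF. Blood pressure monitored; % inhibition of hypotension calculated versus controls. ID50 from linear regression of at least four doses, each the mean of two or more independent experiments.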

Mus musculus [4] = experiment: Percentage of inhibition by the compound against PAF-induced mortality in mice 5 hr after intravenous administration of 1 mg/Kg; format: functional
Outline: (§3)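 Male Swiss mice given single 1 mg/kg iv dose at time 0. C-18-PAF 100 µg/kg plus propranolol 1 mg/kg injected by lateral tail vein at later times (10-40 mice/time). Deaths scored 2 h after PAF. Percentage inhibition of mortality vs vehicle (saline) controls recorded at each time.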

Mus musculus [5] = experiment: Percentage of inhibition by the compound against PAF-induced mortality in mice 3 hr after intravenous administration of 1 mg/Kg; format: functional; outline: as §3
Canis familiaris [6] = experiment: Inhibition of PAF-induced platelet aggregation in whole blood obtained after 6 hr from dog injected with an intravenous dose of 1 mg/Kg of compound; format: functional, Canis lupus familiaris; outline: as §1
Mus musculus [7] = experiment: Percentage of inhibition by the compound against PAF-induced mortality in mice 7 hr after intravenous administration of 1 mg/Kg; format: functional; outline: as §3
Mus musculus [8] = experiment: Compound after an intravenous dose of 0.03 mg/Kg was tested for the inhibition of PAF-induced mortality in mice; format: functional; outline: as §2
Mus musculus [9] = experiment: Compound after an intravenous dose of 0.01 mg/Kg was tested for the inhibition of PAF-induced mortality in mice; format: functional; outline: as §2

SMILES | Inhibition (Canis familiaris [1]) [%] | ED50 (Mus musculus [2]) [mg/kg] | ED50 (Mus musculus [3]) [mg/kg] | IC50 (Oryctolagus cuniculus) [nM] | ED50 (Rattus norvegicus) [mg/kg] | inhibition in vivo at 1 mg/kg (Mus musculus [4]) [%] | inhibition in vivo at 1 mg/kg (Mus musculus [5]) [%] | Inhibition (Canis familiaris [6]) [%] | inhibition in vivo at 1 mg/kg (Mus musculus [7]) [%] | inhibition in vivo at 0.03 mg/kg (Mus musculus [8]) [%] | inhibition in vivo at 0.01 mg/kg (Mus musculus [9]) [%]
Cc1ncccc1C(C#N)N1CCN(C(=O)CNC(c2ccccc2)c2ccccc2)CC1 (configuration not stated) | 39 | 0.009 | 0.3 | 40 | 0.021 | 15 | 30 |  |  |  | 
Cc1nc2cnccc2n1CC1CCN(C(=O)CC(c2ccccc2)c2ccccc2)CC1 | 100 | 0.0008 | 0.092 | 7.6 |  | 100 | 100 | 100 | 100 |  | 
N#CC(c1cccnc1)C1CCN(C(=O)CNC(c2ccccc2)c2ccccc2)CC1 (configuration not stated) |  |  | 2.6 | 24 | 0.03 |  |  |  |  |  | 
CCOC[C@@H](NC(=O)N1CCC(Cn2c(C)nc3cnccc32)CC1)c1ccccc1 |  | 0.01 | 1 | 17 |  |  |  |  |  |  | 
CCOC(=O)[C@H](NC(=O)N1CCC(Cn2c(C)nc3cnccc32)CC1)c1ccccc1 |  | 0.02 | > 1 | 150 | 0.069 |  |  |  |  |  | 
Cc1nc2cnccc2n1CC1CCN(C(=O)CC(O)(c2ccccc2)C(F)(F)F)CC1 (configuration not stated) |  | 0.0029 | 0.032 | 36 |  | 90 |  |  | 70 |  | 
CCOC(=O)C(CC(=O)N1CCC(Cn2c(C)nc3cnccc32)CC1)c1ccccc1 (configuration not stated) |  |  |  | 12 | 0.17 |  |  |  |  | 45 | 
Cc1nc2cnccc2n1CC1CCN(C(=O)CNC(c2ccccc2)c2ccccc2)CC1 |  | 0.0041 | 1 | 13 | 0.067 |  |  |  |  |  | 
CCOC(=O)[C@H](CC(C)C)NC(=O)N1CCC(Cn2c(C)nc3cnccc32)CC1 |  | 0.0027 | > 1 | 12 | 0.03 |  |  |  |  |  | 
Cc1nc2cnccc2n1CC1CCN(C(=O)N[C@H](C)c2ccccc2)CC1 | 100 | 0.0047 | 1 | 13 |  | 56 |  | 77 | 22 |  | 
Cc1nc2cnccc2n1CC1CCN(C(=O)CC(C)c2ccccc2)CC1 (configuration not stated) |  | 0.003 | 1 | 12 |  |  |  |  |  |  | 
COc1ccccc1CCC(=O)N1CCC(Cn2c(C)nc3cnccc32)CC1 |  | 0.0033 | > 1 | 15 | 0.045 |  |  |  |  |  | 
Cc1nc2cnccc2n1CC1CCN(C(=O)C=C(c2ccccc2)c2ccccc2)CC1 |  | 0.0037 | > 1 | 240 | 0.011 |  |  |  |  |  | 
Cc1nc2cnccc2n1CC1CCN(C(=O)CCc2ccccc2)CC1 |  | 0.013 | > 1 | 60 | > 5 |  |  |  |  |  | 
Cc1nc2cnccc2n1CC1CCN(S(=O)(=O)CC(C)(C)c2ccccc2)CC1 |  |  | > 1 | 6.2 | 0.087 |  |  |  |  |  | 50
COc1ccccc1N(C)CC(=O)N1CCC(Cn2c(C)nc3cnccc32)CC1 | 100 | 0.0066 | > 1 | 14 | 0.063 | 90 |  | 87 | 70 |  | 
Cc1nc2cnccc2n1CC1CCN(C(=O)CC(O)(c2ccccc2)c2ccccc2)CC1 |  | 0.03 | 0.03 | 640 | 0.013 |  |  |  |  |  | 

SMILES | Inhibition (Canis familiaris [1]) [%] | ED50 (Mus musculus [2]) [mg/kg] | ED50 (Mus musculus [3]) [mg/kg] | IC50 (Oryctolagus cuniculus) [nM] | ED50 (Rattus norvegicus) [mg/kg] | inhibition in vivo at 1 mg/kg (Mus musculus [4]) [%] | inhibition in vivo at 1 mg/kg (Mus musculus [5]) [%] | Inhibition (Canis familiaris [6]) [%] | inhibition in vivo at 1 mg/kg (Mus musculus [7]) [%] | inhibition in vivo at 0.03 mg/kg (Mus musculus [8]) [%] | inhibition in vivo at 0.01 mg/kg (Mus musculus [9]) [%]
CC/C(=C\C(=O)N1CCC(Cn2c(C)nc3cnccc32)CC1)c1ccccc1 |  |  | > 1 | 13 | 0.0054 |  |  |  |  | 50 | 
Cc1nc2cnccc2n1CC1CCN(C(=O)OCC2(c3ccccc3)CC2)CC1 |  | 0.012 | > 1 | 35 |  |  |  |  |  |  | 
Cc1nc2cnccc2n1CC1CCN(C(=O)NC2(c3ccccc3)CC2)CC1 |  | 0.002 | 0.3 | 17 |  |  |  |  |  |  | 
CCCC(CC(=O)N1CCC(Cn2c(C)nc3cnccc32)CC1)c1ccccc1 (configuration not stated) |  | 0.01 | 1 | 11 |  |  |  |  |  |  | 
CCOC(=O)[C@@H](NC(=O)N1CCC(Cn2c(C)nc3cnccc32)CC1)c1ccccc1 |  |  | > 1 | 16 | 0.061 |  |  |  |  |  | 50
Cc1nc2cnccc2n1CC1CCN(C(=O)NC(c2ccccc2)c2ccccc2)CC1 |  | > 0.03 | > 1 | 8.1 | 0.14 |  |  |  |  |  | 
COC(=O)NC(CC(=O)N1CCC(Cn2c(C)nc3cnccc32)CC1)c1ccccc1 (configuration not stated) |  | 0.0027 | 0.1 | 12 | 0.035 |  |  |  |  |  | 
Cc1nc2cnccc2n1C1CCN(C(=O)CC(c2ccccc2)c2ccccc2)CC1 |  |  | > 3 | 100 | 0.41 |  |  |  |  |  | 
Cc1nc2cnccc2n1CC1CCN(C(=O)CC(C)(C)c2ccccc2)CC1 | 100 | 0.0027 | 1 | 6.7 |  | 88 |  | 100 | 50 |  | 
Cc1nc2cnccc2n1CC1CCN(C(=O)CC(C)(O)c2ccccc2)CC1 (configuration not stated) | 59 | 0.0029 | 1 | 6.9 |  | 80 |  | 43 | 60 |  | 
Cc1nc2cnccc2n1CC1CCN(C(=O)CN(C)c2ccccc2)CC1 |  | > 0.03 | > 1 | 23 | 0.31 |  |  |  |  |  | 
Cc1nc2cnccc2n1CC1CCN(C(=O)N[C@@H](C)c2ccccc2)CC1 |  |  | > 1 | 41 | 0.21 |  |  |  |  | 45 | 
COC/C(=C\C(=O)N1CCC(Cn2c(C)nc3cnccc32)CC1)c1ccccc1 |  | 0.0079 | > 1 | 18 | 0.022 |  |  |  |  |  | 
COC(=O)NC(CC(=O)N1CCC(n2c(C)nc3cnccc32)CC1)c1ccccc1 (configuration not stated) |  |  |  | 1300 | 0.56 |  |  |  |  |  | 
COC(=O)NC(CC(=O)N1CCN(C(C#N)c2cccnc2C)CC1)c1ccccc1 (configuration not stated) |  | 0.0055 | 0.044 | 41 | 0.015 |  |  |  |  |  | 
Cc1nnc2n1-c1sc(CCC(=O)N3CCOCC3)cc1C(c1ccccc1Cl)=NC2 [APAFANT] | 100 | 0.084 | 1.24 | 91 | 0.17 | 27 | 55 | 55 | 31 |  | 
CCOC(=O)[C@H](CC(C)C)N(C)S(=O)(=O)c1ccc(Cn2c(C)nc3cnccc32)cc1 [LEXIPAFANT] | 100 | 0.0021 | 0.11 | 3.6 | 0.0037 | 95 | 100 | 100 | 56 |  | 
